Experimental data from publication PMC9804882 (Chemmedchem, 2022).

Legend:
[1] = target: T1, labeled rabbit muscle actin (Oryctolagus cuniculus, UniProt P68135); assay: In vitro actin polymerization assay; type: biochemical; details: 5 μM; for actin polymerization curve, RFU reached (lowest point/plateau): CTRL about 37,000 RFU
In short: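 Labeled rabbit muscle actin incubated with test compound (5 μM) using a commercial polymerization kit. DMSO as negative control; latrunculin A and cytochalasin B (5 μM) as reference agents. Filament assembly followed by fluorescence (ex/em 365/410 nm) in kinetic mode for 1 h at room temperature; curves representative of three separate tests.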

[2] = target: T1, labeled rabbit muscle actin; assay: In vitro actin depolymerization assay; type: biochemical; details: 5 μM, added after 1 h polymerization
In short: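 Labeled rabbit muscle actin first polymerized for 1 h under polymerization-assay conditions. Test compound (5 μM) then added, and fluorescence (ex/em 365/410 nm) monitored kinetically for another hour at room temperature. DMSO vehicle; latrunculin A and cytochalasin B (5 μM) as controls; three separate tests.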

MCF‐7 cells [3] = assay: MTT assay; type: cell-based, human
In short: (§1)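 Cells seeded in 48-well plates and serum-starved. They were then exposed for 72 h to test compound dissolved in DMSO over 0.1–200 μM, with viability read by MTT. IC50 calculated from concentration–response data; experiments in triplicate, reported as mean ± SD.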

MDA‐MB‐231 cells = assay: MTT assay; type: cell-based, human
In short: as §1

MCF‐10A cells = assay: MTT assay, cytotoxicity on normal cells; type: cell-based, human; details: 72 h
In short: as §1

[4] = tested on: Enterococcus faecalis (ATCC 19433); assay: MIC determination, broth dilution; type: cell-based; details: E. faecalis ATCC 19433, broth dilution, 37 °C 18 h
In short: (§2)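 Broth dilution per CLSI. Overnight LB cultures diluted to 4000 CFU/mL in 96-well plates, then exposed to test compound at 1, 5, 10, 20, 50 or 100 μg/mL for 18 h at 37 °C. Growth read at 600 nm against DMSO-vehicle growth control; compound-only sterility control; ampicillin as strain-sensitivity control. MIC: lowest concentration inhibiting visible growth; MBC: lowest fully bactericidal concentration. Five experiments, each in triplicate.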

[5] = tested on: Staphylococcus aureus (ATCC 23235); assay: MIC determination, broth dilution; type: cell-based; details: S. aureus ATCC 23235, broth dilution, 37 °C 18 h
In short: as §2

[6] = tested on: Escherichia coli (ATCC 25922); assay: MIC determination, broth dilution; type: cell-based; details: E. coli ATCC 25922, broth dilution, 37 °C 18 h
In short: as §2

[7] = tested on: Gram‐positive and Gram‐negative bacteria (E. coli, S. aureus, E. faecalis); assay: MBC determination and ampicillin control, broth dilution, all strains; type: cell-based; details: all strains used, standard antibiotic control
In short: as §2

MCF‐7 cells [8] = assay: Immunofluorescence analysis of β‐actin; type: cell-based, human; details: MCF‐7, 24 h, IC50 value / 5 μM
MCF‐7 cells [9] = assay: TUNEL assay; type: cell-based, human; details: MCF‐7, 24 h, at IC50 value
recombinant human topo I = target: T2, recombinant human topo I (Homo sapiens, UniProt P11387); assay: Human topoisomerase I relaxation assay; type: biochemical; details: 1 μM, supercoiled pHOT1 substrate
T2 sequence (P11387 1-765): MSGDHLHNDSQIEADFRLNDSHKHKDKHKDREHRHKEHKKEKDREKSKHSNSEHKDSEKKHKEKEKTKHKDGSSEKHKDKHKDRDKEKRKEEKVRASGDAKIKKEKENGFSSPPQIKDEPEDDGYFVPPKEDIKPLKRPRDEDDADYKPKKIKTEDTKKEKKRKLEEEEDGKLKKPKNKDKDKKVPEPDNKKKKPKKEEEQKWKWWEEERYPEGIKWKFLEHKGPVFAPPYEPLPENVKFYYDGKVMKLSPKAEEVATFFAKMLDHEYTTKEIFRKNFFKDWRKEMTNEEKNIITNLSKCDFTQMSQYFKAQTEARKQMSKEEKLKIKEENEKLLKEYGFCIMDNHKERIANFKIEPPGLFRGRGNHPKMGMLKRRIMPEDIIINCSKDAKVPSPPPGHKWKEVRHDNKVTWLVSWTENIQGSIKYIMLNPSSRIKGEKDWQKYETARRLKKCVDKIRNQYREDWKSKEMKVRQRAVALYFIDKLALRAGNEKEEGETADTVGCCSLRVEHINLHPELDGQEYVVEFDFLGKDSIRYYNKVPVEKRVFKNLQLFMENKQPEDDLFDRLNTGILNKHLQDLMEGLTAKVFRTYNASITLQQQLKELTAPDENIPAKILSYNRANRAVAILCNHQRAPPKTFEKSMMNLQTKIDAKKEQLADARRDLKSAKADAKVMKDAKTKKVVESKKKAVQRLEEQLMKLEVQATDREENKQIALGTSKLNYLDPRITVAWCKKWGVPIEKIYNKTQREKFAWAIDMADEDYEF
In short: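 Supercoiled pHOT1 (0.25 μg) relaxed by 2 U recombinant human topo I, without or with test compound at 1 μM; DMSO vehicle control; relaxed-DNA marker run alongside. Products separated on 1% agarose in 1X TAE without ethidium bromide and visualized on a UV transilluminator.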

human topoisomerase II = human topoisomerase II (Homo sapiens, UniProt P11388); assay: Human topoisomerase II decatenation assay; type: biochemical; details: kDNA substrate
In short: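 Decatenation of kinetoplast DNA (0.3 μg) by 3 U human topo II, with test compound at 1 or 10 μM or DMSO vehicle; linear and decatenated kDNA markers included. Gel: 1% agarose in 1X TAE with ethidium bromide (0.5 μg/ml), UV transilluminator read-out.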

[10] = MCF‐10A normal mammary epithelium, MTT

human topoisomerase II, sequence (P11388 whole entry): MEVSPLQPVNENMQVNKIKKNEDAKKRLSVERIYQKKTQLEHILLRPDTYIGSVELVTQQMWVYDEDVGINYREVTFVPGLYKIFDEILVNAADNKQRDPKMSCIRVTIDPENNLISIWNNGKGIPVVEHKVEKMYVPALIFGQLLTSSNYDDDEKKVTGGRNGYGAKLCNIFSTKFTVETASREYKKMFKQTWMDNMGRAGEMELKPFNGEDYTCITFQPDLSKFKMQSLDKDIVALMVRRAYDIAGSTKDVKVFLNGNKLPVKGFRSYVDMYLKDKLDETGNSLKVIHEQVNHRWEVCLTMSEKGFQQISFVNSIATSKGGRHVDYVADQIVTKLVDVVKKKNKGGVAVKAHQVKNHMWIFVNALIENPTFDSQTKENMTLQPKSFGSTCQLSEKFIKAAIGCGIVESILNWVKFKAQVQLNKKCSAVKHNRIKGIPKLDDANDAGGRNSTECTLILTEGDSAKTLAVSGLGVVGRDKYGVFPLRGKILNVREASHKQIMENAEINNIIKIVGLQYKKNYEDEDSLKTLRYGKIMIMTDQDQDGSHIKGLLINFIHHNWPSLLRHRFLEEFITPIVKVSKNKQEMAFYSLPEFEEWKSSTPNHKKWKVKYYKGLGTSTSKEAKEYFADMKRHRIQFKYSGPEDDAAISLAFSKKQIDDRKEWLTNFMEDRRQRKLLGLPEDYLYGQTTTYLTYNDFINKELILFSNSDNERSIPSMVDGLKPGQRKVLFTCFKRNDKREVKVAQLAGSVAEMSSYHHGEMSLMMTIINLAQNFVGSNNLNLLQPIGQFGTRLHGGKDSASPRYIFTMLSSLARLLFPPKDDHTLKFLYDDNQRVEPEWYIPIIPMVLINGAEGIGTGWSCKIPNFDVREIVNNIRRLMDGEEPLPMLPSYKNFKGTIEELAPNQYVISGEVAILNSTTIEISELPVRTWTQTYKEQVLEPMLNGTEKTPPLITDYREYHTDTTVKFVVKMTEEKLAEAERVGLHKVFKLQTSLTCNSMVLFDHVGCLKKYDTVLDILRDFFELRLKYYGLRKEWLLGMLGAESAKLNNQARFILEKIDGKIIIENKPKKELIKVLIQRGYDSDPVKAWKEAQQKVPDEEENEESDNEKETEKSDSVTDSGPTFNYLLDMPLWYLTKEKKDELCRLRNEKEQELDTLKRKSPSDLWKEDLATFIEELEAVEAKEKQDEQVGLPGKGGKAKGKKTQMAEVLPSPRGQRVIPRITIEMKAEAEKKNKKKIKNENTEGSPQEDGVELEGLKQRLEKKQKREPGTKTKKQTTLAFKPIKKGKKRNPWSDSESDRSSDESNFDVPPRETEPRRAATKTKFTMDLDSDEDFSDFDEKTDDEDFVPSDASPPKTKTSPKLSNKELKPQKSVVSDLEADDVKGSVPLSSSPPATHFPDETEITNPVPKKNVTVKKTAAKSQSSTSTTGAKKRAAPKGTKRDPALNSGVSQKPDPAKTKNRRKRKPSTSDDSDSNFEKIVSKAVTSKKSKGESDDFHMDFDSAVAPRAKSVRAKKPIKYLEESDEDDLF

C=C1[C@@H](C)[C@H]2[C@H](Cc3ccccc3)NC(=O)[C@]23OC(=O)/C=C/[C@H](O)CCC[C@@H](C)C/C=C/[C@H]3[C@@H]1O [CB, cytochalasin B, reference compound]
effect on actin polymerization [1]: totally impeded the actin polymerization
actin polymerization curve, RFU reached (lowest point/plateau) [1]: approximately 20,000 RFU
effect on actin depolymerization [2]: no relevant changes in RFU
actin depolymerization curve, RFU reached ([2]; initial value 28,000 RFU): about 28,000 RFU

N.N.[Cl][Pt][Cl] [Cisplatin, reference compound]
IC50 (MCF‐7 cells [3]; MCF‐7, MTT, 72 h): 35.8 ± 0.7 µM
IC50 (MDA‐MB‐231 cells; MDA‐MB‐231, MTT, 72 h): 28.7 ± 0.4 µM
IC50 (MCF‐10A cells; [10]): 81.3 ± 0.6 µM

COC(Cn1ccn(C)[c]1=[Ag-2][I])c1ccccc1 (stereo not shown) [Compound 3, [N‐methyl,N’‐(2‐metoxy‐2‐phenyl)ethyl‐imidazole‐2‐ylidenesilver(I)] iodide]
MIC [4]: 10 µg/mL
IC50 (MCF‐7 cells [3]; MCF‐7, MTT, 72 h): 31.8 ± 0.8 µM
MIC [5]: 5 µg/mL
IC50 (MDA‐MB‐231 cells; MDA‐MB‐231, MTT, 72 h): 52.6 ± 0.3 µM
MIC [6]: 5 µg/mL
IC50 (MCF‐10A cells; [10]): > 200 µM

C/C1=C/C(=O)O[C@@H]2C[C@@H](CC[C@H](C)/C=C\C=C\CC1)O[C@@](O)([C@@H]1CSC(=O)N1)C2 [Latrunculin A, reference compound]
IC50 (MCF‐7 cells [3]; Homo sapiens, MCF7, 72 h): 0.14 µM
effect on actin polymerization [1]: totally impeded the actin polymerization
effect on actin depolymerization [2]: actin depolymerization has occurred
IC50 (MDA‐MB‐231 cells; Homo sapiens, MDA-MB-231, 72 h): 0.024 µM
IC50 (MCF‐10A cells; Homo sapiens, MCF-10A): 0.045 µM

CC1(C)S[C@@H]2[C@H](NC(=O)[C@H](N)c3ccccc3)C(=O)N2[C@H]1C(=O)O [ampicillin, Ampicillin]
strain sensibility to ampicillin [7]: ampicillin‐sensible

[4,5‐dichloro‐[(N‐methyl‐N’(2‐hydroxy‐2‐phenyl‐ethyl)imidazole‐2‐ylidene]silver(I)] acetate [Compound 6]
MIC [4]: 10 µg/mL
IC50 (MCF‐7 cells [3]; MCF‐7, MTT, 72 h): 13.2 ± 0.3 µM
effect on actin polymerization [1]: inhibitory activity on the polymerization of G‐actin, higher than that of CB
time to reach the lowest point of the polymerization curve [1]: around 12 minutes
actin polymerization curve, RFU reached (lowest point/plateau) [1]: approximately 13,000 RFU
effect on actin depolymerization [2]: able to act as a depolymerization inducer
MIC [5]: 5 µg/mL
actin cytoskeleton organization / cell morphology (MCF‐7 cells [8]): caused comparable disorganization of this structure
IC50 (MDA‐MB‐231 cells; MDA‐MB‐231, MTT, 72 h): 38.1 ± 0.8 µM
MIC [6]: 10 µg/mL
apoptosis (green nuclear fluorescence, DNA fragmentation) (MCF‐7 cells [9]): induced apoptosis
inhibition of hTopo I activity (recombinant human topo I): total inhibition of the enzyme activity
IC50 (MCF‐10A cells; [10]): > 200 µM
inhibition of hTopo II activity (human topoisomerase II; 1 μM): did not produce the enzyme inhibition
inhibition of hTopo II activity (human topoisomerase II; 10 μM): totally inhibit the hTopo II activity
